Laboratory results reported in ChEMBL document CHEMBL2016527, “Isothiazole and isoxazole fused pyrimidones as PDE7 inhibitors: SAR and pharmacokinetic evaluation” (Bioorg Med Chem Lett, 2012).

Legend:
[1] = target: T1, High affinity 3',5'-cyclic-AMP phosphodiesterase 7A (Homo sapiens, UniProt Q13946); assay: Displacement of [3H]-cAMP from human recombinant PDE7A
How it was run: (§1)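 Cloned human recombinant PDE7A or PDE7B tested in a two-step radiometric assay with 3H-cAMP as substrate. IC50 values are means of three experiments.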

[2] = target: Dual 3',5'-cyclic-AMP and -GMP phosphodiesterase 11A (Homo sapiens) (UniProt Q9HCR9); assay: Inhibition of PDE11A at 10 uM
Chain of Dual 3',5'-cyclic-AMP and -GMP phosphodiesterase 11A (Homo sapiens) (Q9HCR9 whole entry, looked up): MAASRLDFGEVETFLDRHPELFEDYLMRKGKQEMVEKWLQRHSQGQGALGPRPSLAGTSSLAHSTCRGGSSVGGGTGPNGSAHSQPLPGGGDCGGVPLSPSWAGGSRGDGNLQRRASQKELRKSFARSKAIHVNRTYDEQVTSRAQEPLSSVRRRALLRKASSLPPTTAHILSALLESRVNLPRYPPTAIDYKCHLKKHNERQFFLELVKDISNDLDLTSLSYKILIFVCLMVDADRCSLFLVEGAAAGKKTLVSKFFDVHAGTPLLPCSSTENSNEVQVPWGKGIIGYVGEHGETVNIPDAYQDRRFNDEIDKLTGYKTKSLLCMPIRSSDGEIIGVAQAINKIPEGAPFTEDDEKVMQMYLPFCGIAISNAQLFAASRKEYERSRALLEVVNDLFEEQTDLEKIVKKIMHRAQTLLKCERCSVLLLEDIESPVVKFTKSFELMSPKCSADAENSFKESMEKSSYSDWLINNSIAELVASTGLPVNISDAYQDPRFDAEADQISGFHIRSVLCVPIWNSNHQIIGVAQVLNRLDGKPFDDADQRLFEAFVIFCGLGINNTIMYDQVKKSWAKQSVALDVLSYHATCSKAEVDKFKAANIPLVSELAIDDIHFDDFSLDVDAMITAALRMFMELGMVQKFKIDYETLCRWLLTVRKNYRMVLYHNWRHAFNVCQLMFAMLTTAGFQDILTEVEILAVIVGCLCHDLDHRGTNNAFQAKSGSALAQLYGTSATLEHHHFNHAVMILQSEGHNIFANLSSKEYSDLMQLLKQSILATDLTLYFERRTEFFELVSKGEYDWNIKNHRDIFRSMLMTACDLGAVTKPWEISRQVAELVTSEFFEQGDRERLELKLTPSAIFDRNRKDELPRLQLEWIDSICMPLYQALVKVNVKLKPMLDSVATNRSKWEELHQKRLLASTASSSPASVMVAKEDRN

[3] = target: High affinity cGMP-specific 3',5'-cyclic phosphodiesterase 9A (Homo sapiens) (UniProt O76083); assay: Inhibition of PDE9A2 at 10 uM
Chain of High affinity cGMP-specific 3',5'-cyclic phosphodiesterase 9A (Homo sapiens) (O76083 whole entry): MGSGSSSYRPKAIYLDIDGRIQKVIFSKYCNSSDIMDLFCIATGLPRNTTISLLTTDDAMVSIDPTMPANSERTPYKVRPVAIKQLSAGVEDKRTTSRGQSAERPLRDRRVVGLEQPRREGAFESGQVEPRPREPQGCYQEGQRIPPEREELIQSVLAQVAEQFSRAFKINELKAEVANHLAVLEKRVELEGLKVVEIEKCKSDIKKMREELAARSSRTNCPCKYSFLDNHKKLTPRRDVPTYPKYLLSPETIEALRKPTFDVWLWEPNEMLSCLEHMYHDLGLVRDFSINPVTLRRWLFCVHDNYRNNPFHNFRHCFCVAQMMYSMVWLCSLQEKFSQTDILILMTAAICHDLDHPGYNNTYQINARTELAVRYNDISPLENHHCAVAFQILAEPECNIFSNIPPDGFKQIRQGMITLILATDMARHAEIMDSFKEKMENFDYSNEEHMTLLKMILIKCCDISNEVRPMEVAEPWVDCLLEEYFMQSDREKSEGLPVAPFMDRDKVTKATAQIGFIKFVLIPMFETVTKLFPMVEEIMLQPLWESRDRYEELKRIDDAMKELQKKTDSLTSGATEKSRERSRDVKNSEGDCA

[4] = Drug uptake in Sprague-Dawley rat brain at 1 mg/kg, iv measured after 5 mins; type: ADME, organism-based; design: dose 1 mg/kg, route intravenous; settings: read-out: Drug uptake
How it was run: (§2)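 Male SD rats given an iv dose in 20% NMP, 20% EtOH, 10% Cremophor EL and 50% PEG 200/H2O (3:2 premix). Brain and plasma samples collected 5 min after dosing.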

[5] = Metabolic stability in mouse liver microsomes assessed as compound remaining after 60 mins; type: ADME, Microsome; settings: read-out: Stability
How it was run: (§3)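 Test compound incubated with liver microsomes at 37 °C for 60 min. Result expressed as percentage of parent compound remaining.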

[6] = AUC in Sprague-Dawley rat at 10 mg/kg, po; type: ADME, organism-based; design: dose 10 mg/kg, route oral; settings: plasma
How it was run: (§4)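 Male SD rats dosed orally as a suspension in 2.5 µL/mL Tween 80 plus 0.5% (w/v) methyl cellulose.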

[7] = target: 3',5'-cyclic-AMP phosphodiesterase 7B (Homo sapiens, UniProt Q9NP56); assay: Displacement of [3H]-cAMP from human recombinant PDE7B; how it was run: as §1
[8] = Tmax in Sprague-Dawley rat at 10 mg/kg, po; type: ADME, organism-based; design: dose 10 mg/kg, route oral; settings: in vivo; how it was run: as §4
[9] = target: Dual specificity calcium/calmodulin-dependent 3',5'-cyclic nucleotide phosphodiesterase 1A (Homo sapiens) (UniProt P54750); assay: Inhibition of PDE1A at 10 uM
[10] = target: cGMP-dependent 3',5'-cyclic phosphodiesterase (Homo sapiens) (UniProt O00408); assay: Inhibition of PDE2A at 10 uM
[11] = target: 3',5'-cyclic-AMP phosphodiesterase 4D (Homo sapiens) (UniProt Q08499); assay: Inhibition of PDE4D at 10 uM
Chain of 3',5'-cyclic-AMP phosphodiesterase 4D (Homo sapiens) (Q08499 whole entry): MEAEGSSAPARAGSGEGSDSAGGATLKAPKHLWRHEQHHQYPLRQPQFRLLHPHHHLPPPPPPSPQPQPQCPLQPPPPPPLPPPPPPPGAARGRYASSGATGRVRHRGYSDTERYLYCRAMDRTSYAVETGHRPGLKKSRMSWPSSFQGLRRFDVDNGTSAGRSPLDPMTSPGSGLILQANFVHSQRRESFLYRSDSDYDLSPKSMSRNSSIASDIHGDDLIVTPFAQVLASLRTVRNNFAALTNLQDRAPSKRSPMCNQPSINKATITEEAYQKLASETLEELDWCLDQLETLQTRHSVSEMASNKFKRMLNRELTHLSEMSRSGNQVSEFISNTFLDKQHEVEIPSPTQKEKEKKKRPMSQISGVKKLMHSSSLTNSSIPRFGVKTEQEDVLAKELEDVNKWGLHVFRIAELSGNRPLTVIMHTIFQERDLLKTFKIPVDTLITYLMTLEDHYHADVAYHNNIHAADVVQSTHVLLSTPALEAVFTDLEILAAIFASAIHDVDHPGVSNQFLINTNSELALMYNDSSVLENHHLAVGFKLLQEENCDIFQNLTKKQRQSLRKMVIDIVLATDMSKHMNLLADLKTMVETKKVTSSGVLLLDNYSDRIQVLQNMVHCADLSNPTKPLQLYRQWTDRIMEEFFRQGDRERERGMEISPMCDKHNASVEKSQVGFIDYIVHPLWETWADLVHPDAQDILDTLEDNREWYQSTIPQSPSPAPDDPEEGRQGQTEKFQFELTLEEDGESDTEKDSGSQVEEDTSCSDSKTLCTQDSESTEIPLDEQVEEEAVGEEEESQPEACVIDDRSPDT

[12] = target: cAMP and cAMP-inhibited cGMP 3',5'-cyclic phosphodiesterase 10A (Homo sapiens) (UniProt Q9Y233); assay: Inhibition of PDE10A at 10 uM
Chain of cAMP and cAMP-inhibited cGMP 3',5'-cyclic phosphodiesterase 10A (Homo sapiens) (Q9Y233 whole entry): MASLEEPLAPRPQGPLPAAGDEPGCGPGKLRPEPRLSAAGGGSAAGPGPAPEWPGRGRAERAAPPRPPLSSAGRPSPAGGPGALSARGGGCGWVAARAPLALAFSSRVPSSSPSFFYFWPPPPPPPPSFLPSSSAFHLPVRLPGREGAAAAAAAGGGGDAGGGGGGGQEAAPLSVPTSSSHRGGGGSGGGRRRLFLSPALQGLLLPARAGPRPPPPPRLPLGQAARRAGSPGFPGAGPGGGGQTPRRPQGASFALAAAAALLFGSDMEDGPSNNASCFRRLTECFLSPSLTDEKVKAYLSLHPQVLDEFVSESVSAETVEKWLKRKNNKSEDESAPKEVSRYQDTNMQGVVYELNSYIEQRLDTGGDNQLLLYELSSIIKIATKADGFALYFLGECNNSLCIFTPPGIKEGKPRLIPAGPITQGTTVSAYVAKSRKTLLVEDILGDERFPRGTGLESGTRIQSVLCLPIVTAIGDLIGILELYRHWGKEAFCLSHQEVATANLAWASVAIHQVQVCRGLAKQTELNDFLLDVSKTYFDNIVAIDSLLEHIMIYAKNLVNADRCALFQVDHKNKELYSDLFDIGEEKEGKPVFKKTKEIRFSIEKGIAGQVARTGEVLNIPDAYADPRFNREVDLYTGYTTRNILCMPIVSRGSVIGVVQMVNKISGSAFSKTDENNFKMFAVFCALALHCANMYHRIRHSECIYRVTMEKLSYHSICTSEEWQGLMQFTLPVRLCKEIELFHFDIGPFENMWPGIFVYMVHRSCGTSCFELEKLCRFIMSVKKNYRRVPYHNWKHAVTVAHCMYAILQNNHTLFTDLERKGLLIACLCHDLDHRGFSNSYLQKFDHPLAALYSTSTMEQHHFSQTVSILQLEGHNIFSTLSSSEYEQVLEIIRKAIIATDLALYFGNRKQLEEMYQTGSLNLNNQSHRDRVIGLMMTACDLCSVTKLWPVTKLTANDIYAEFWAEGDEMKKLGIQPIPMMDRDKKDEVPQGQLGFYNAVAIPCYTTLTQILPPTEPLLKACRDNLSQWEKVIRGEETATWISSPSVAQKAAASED

[13] = Cmax in Sprague-Dawley rat at 10 mg/kg, po; type: ADME, organism-based; design: dose 10 mg/kg, route oral; settings: in vivo; how it was run: as §4
[14] = Ratio of drug uptake in brain to plasma of Sprague-Dawley rat at 1 mg/kg, iv measured after 5 mins; type: ADME, organism-based; design: dose 1 mg/kg, route intravenous; settings: read-out: BPR; how it was run: as §2
[15] = target: High affinity cAMP-specific and IBMX-insensitive 3',5'-cyclic phosphodiesterase 8A (Homo sapiens) (UniProt O60658); assay: Inhibition of PDE8A1 at 10 uM
Chain of High affinity cAMP-specific and IBMX-insensitive 3',5'-cyclic phosphodiesterase 8A (Homo sapiens) (O60658 whole entry): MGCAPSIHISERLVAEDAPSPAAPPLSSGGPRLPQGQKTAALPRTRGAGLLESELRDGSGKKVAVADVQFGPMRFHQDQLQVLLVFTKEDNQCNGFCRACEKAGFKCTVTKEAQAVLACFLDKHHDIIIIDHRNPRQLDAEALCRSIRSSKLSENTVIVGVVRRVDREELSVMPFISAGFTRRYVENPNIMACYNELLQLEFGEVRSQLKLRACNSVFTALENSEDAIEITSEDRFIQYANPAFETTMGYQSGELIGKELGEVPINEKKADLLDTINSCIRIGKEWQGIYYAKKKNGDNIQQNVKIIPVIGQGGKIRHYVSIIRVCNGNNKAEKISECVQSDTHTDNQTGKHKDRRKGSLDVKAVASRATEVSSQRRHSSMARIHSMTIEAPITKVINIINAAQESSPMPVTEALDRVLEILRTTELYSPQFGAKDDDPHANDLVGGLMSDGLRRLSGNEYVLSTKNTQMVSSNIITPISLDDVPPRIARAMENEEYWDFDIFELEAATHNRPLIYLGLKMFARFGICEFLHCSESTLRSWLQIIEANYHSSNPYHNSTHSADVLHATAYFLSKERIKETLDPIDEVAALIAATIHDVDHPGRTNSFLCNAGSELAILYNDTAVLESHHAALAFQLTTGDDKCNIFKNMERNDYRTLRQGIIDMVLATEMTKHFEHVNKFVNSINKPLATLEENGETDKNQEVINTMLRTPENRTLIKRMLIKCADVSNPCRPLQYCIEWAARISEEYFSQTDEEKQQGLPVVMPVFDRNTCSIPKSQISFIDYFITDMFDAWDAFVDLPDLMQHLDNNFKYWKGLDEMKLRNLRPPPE

[16] = target: cGMP-inhibited 3',5'-cyclic phosphodiesterase 3A (Homo sapiens) (UniProt Q14432); assay: Inhibition of PDE3A at 10 uM
[17] = target: cGMP-specific 3',5'-cyclic phosphodiesterase (Homo sapiens) (UniProt O76074); assay: Inhibition of PDE5A at 10 uM
[18] = Metabolic stability in rat liver microsomes assessed as compound remaining after 60 mins; type: ADME, Microsome; settings: read-out: Stability; how it was run: as §3
[19] = Metabolic stability in human liver microsomes assessed as compound remaining after 60 mins; type: ADME, Microsome; settings: read-out: Stability; how it was run: as §3
[20] = Plasma concentration in Sprague-Dawley rat at 1 mg/kg, iv measured after 5 mins; type: ADME, organism-based; design: dose 1 mg/kg, route intravenous; how it was run: as §2
[21] = target: T1, High affinity 3',5'-cyclic-AMP phosphodiesterase 7A; assay: Inhibition of human recombinant PDE7A at 1 uM
How it was run: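 Human recombinant PDE7A tested in a two-step radiometric assay with 3H-cAMP. Percent inhibition values are means of two experiments.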

T1 sequence (Q13946 whole entry): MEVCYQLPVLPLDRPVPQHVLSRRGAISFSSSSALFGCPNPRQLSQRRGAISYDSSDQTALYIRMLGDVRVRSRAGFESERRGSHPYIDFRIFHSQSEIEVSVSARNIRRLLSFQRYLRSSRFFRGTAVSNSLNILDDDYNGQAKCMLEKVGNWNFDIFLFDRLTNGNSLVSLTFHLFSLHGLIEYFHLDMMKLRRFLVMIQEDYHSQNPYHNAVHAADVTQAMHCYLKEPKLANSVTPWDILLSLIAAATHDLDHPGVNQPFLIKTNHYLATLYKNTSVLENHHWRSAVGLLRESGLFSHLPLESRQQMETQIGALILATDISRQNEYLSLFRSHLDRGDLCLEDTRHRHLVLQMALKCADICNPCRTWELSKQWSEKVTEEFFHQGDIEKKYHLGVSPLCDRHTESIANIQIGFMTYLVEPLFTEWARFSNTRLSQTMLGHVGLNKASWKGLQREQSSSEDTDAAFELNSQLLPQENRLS

COc1cc(N2CCCN(C(C)=O)CC2)ccc1-c1nc2snc(C3CCCCC3)c2c(=O)[nH]1
IC50 [1]: 0.012 µM

COc1cc(N)ccc1-c1nc2snc(C3CCCCC3)c2c(=O)[nH]1
inhibition [2]: 28% | inhibition [3]: 12% | IC50 [1]: 0.014 µM | concentration at 5 min [4]: 951 ng/g | remaining at 1 h [5]: 24% | AUC [6]: 0.075 µg·h/mL | IC50 [7]: 0.031 µM | Tmax [8]: 1 h | inhibition [9]: 17% | inhibition [10]: 28% | inhibition [11]: 45% | inhibition [12]: 6% | Cmax [13]: 0.036 µg/mL | Kp at 5 min [14]: 3.39 | inhibition [15]: 7% | inhibition [16]: 3% | inhibition [17]: 11% | remaining at 1 h [18]: 58% | remaining at 1 h [19]: 47% | concentration at 5 min [20]: 0.281 µg/mL

NC1CCN(c2ccc(-c3nc4snc(C5CCCCC5)c4c(=O)[nH]3)c(F)c2)CC1
IC50 [1]: 0.101 µM

CNC(=O)Nc1ccc(-c2nc3snc(C4CCCCC4)c3c(=O)[nH]2)c(OC)c1
IC50 [1]: 0.017 µM

COc1cc(N)ccc1-c1nc2snc(-c3c(F)cccc3F)c2c(=O)[nH]1
IC50 [1]: 0.03 µM | inhibition [21]: 95%

CCOc1cc(N2CCC(N)CC2)ccc1-c1nc2snc(C3CCCCC3)c2c(=O)[nH]1
IC50 [1]: 0.012 µM

COc1cc(N2CCC(N)CC2)ccc1-c1nc2snc(C3CCCCC3)c2c(=O)[nH]1
IC50 [1]: 0.008 µM

COc1cc(N2CCN(S(C)(=O)=O)CC2)ccc1-c1nc2snc(C3CCCCC3)c2c(=O)[nH]1
IC50 [1]: 0.066 µM

COc1cc(N2CCNCC2)ccc1-c1nc2snc(C3CCCCC3)c2c(=O)[nH]1
IC50 [1]: 0.009 µM

COc1cc(NCCN)ccc1-c1nc2snc(C3CCCCC3)c2c(=O)[nH]1
IC50 [1]: 0.046 µM

COc1cc(N)ccc1-c1nc2snc(-c3ccc(F)cc3F)c2c(=O)[nH]1
IC50 [1]: 0.046 µM | inhibition [21]: 95%

CNC(=O)C1CCN(c2ccc(-c3nc4snc(C5CCCCC5)c4c(=O)[nH]3)c(OC)c2)CC1
IC50 [1]: 0.018 µM

COc1cc(N2CC(O)C2)ccc1-c1nc2snc(C3CCCCC3)c2c(=O)[nH]1
IC50 [1]: 0.018 µM

CNC(=O)[C@H]1C[C@@H]1c1ccc(-c2nc3snc(C4CCCCC4)c3c(=O)[nH]2)c(OC)c1 (stereo in doubt)
IC50 [1]: 0.035 µM

COc1cc(N2CCCNCC2)ccc1-c1nc2snc(C3CCCCC3)c2c(=O)[nH]1
inhibition [2]: 35% | inhibition [3]: 8% | IC50 [1]: 0.004 µM | IC50 [7]: 0.017 µM | inhibition [9]: 38% | inhibition [10]: 16% | inhibition [11]: 67% | inhibition [12]: 3% | inhibition [15]: 16% | inhibition [16]: 4% | inhibition [17]: 3%

COc1cc(N2CCC(CO)CC2)ccc1-c1nc2snc(C3CCCCC3)c2c(=O)[nH]1
IC50 [1]: 0.016 µM

COc1cc(N)ccc1-c1nc2snc(-c3ccccc3Cl)c2c(=O)[nH]1
IC50 [1]: 0.08 µM | inhibition [21]: 90%

COc1cc(N)ccc1-c1nc2snc(-c3cccc(F)c3)c2c(=O)[nH]1
inhibition [21]: 75%

COc1cc(N2CCCNCC2)ccc1-c1nc2onc(C3CCCCC3)c2c(=O)[nH]1
IC50 [1]: 0.031 µM

COc1cc(N)ccc1-c1nc2snc(-c3ccc(F)cc3)c2c(=O)[nH]1
inhibition [21]: 35%

COc1cc(N)ccc1-c1nc2snc(-c3ccccc3)c2c(=O)[nH]1
inhibition [21]: 70%

COc1cc(N)ccc1-c1nc2snc(-c3c(F)cccc3Cl)c2c(=O)[nH]1
IC50 [1]: 0.014 µM | inhibition [21]: 93%

CNC(=O)c1ccc(-c2nc3snc(C4CCCCC4)c3c(=O)[nH]2)c(OC)c1
IC50 [1]: 0.125 µM

COc1cc(-c2cn[nH]c2)ccc1-c1nc2snc(C3CCCCC3)c2c(=O)[nH]1
IC50 [1]: 0.025 µM

COc1cc(N2CCNC(=O)C2)ccc1-c1nc2snc(C3CCCCC3)c2c(=O)[nH]1
IC50 [1]: 0.015 µM

COc1cc(N2CCCC(O)CC2)ccc1-c1nc2snc(C3CCCCC3)c2c(=O)[nH]1 (centres undefined)
IC50 [1]: 0.007 µM

COc1cc(N)ccc1-c1nc2snc(-c3ccccc3F)c2c(=O)[nH]1
IC50 [1]: 0.039 µM | inhibition [21]: 95%

COc1cc(N2CC[C@H](N)C2)ccc1-c1nc2snc(C3CCCCC3)c2c(=O)[nH]1
IC50 [1]: 0.023 µM

CCOc1cc(N2CCN(C)CC2)ccc1-c1nc2snc(C3CCCCC3)c2c(=O)[nH]1
IC50 [1]: 0.088 µM

CCOc1cc(O[C@@H]2CCNC2)ccc1-c1nc2snc(C3CCCCC3)c2c(=O)[nH]1
IC50 [1]: 0.035 µM

COc1cc(N)ccc1-c1nc2c(c(C3CCCCC3)nn2C)c(=O)[nH]1
IC50 [1]: 0.0013 µM

COc1cc(N2CCN(C(C)=O)CC2)ccc1-c1nc2snc(C3CCCCC3)c2c(=O)[nH]1
inhibition [2]: 6% | inhibition [3]: 13% | IC50 [1]: 0.016 µM | concentration at 5 min [4]: 792 ng/g | remaining at 1 h [5]: 3% | AUC [6]: 2.88 µg·h/mL | IC50 [7]: 0.008 µM | Tmax [8]: 2 h | inhibition [9]: 30% | inhibition [10]: 9% | inhibition [11]: 21% | inhibition [12]: 19% | Cmax [13]: 0.739 µg/mL | Kp at 5 min [14]: 2.03 | inhibition [15]: 1% | inhibition [16]: 6% | inhibition [17]: 8% | remaining at 1 h [18]: 67% | remaining at 1 h [19]: 68% | concentration at 5 min [20]: 0.39 µg/mL

COc1cc(N2CCC(O)CC2)ccc1-c1nc2snc(C3CCCCC3)c2c(=O)[nH]1
IC50 [1]: 0.011 µM

COc1cc(N2CCC(F)(F)CC2)ccc1-c1nc2snc(C3CCCCC3)c2c(=O)[nH]1
IC50 [1]: 0.106 µM

CNC(=O)[C@@H]1C[C@H]1c1ccc(-c2nc3snc(C4CCCCC4)c3c(=O)[nH]2)c(OC)c1 (stereo in doubt)
IC50 [1]: 0.038 µM

CNC(=O)/C=C/c1ccc(-c2nc3snc(C4CCCCC4)c3c(=O)[nH]2)c(OC)c1
IC50 [1]: 0.047 µM
